Measured values of several laboratories.
Lines come from different studies, so protocols differ.
ADRA1A: Alpha-1A adrenergic receptor (ADRA1A, Homo sapiens, UniProt P35348)
OPRK1: Kappa-type opioid receptor (OPRK1, Cavia porcellus, UniProt P41144)

CSCC[C@H](NC(=O)[C@H](Cc1c[nH]c2ccccc12)NC(=O)[C@@H](N)CO)C(=O)N[C@H](C(=O)N[C@H](C(=O)N1CCC[C@H]1C(=O)N[C@@H](Cc1c[nH]c2ccccc12)C(=O)NCC(=O)N[C@@H](Cc1ccccc1)C(=O)N[C@@H](Cc1c[nH]cn1)C(=O)N[C@@H](CC(C)C)C(=O)N1CCC[C@H]1C(=O)O)[C@@H](C)O)[C@@H](C)O — Kd (Chaperonin GroEL (groEL, Escherichia coli, UniProt P0A6F5); binding; ITC): 1400 nM
C[C@@H](NC(=O)[C@@H](N)Cc1ccc(O)cc1)C(=O)NCC(=O)N[C@@H](Cc1ccccc1)C(=O)N(C)CCC[C@@]1(c2ccc(F)cc2)OCc2cc(C#N)ccc21 — Ki (ADRA1A; ligand displacement; radioligand): 6.8 µM
N=C(N)NCCC[C@@H]1NC(=O)[C@H](Cc2ccc(O)cc2)NC(=O)[C@@H](CCCCN)NC(=O)[C@@H](Cc2ccccc2)NC1=O — Ki (OPRK1; ligand displacement; radioligand; cell membranes): 4.85 µM
CCCC[C@@H](NC(=O)[C@@H](N)Cc1c(C)cc(O)cc1C)C(=O)NCC(=O)N[C@@H](Cc1ccc(F)cc1)C(=O)N(C)CCC[C@@]1(c2ccc(F)cc2)OCc2cc(C#N)ccc21 — Ki (ADRA1A; ligand displacement; radioligand): > 10 µM
Cc1cc(O)cc(C)c1C[C@H](C)C(=O)N[C@@H]1C/C=C/CC[C@@H](C(N)=O)NC(=O)[C@H](Cc2ccccc2)NC(=O)[C@H](Cc2ccccc2)NC1=O — Ki (OPRK1; ligand displacement; radioligand; cell membranes): 0.635 µM
Cc1cc(O)cc(C)c1C[C@H](N)C(=O)N[C@H](CCCNC(=N)N)C(=O)N[C@@H](Cc1c[nH]c2ccccc12)C(=O)N[C@@H](CCCCN)C(N)=O — Ki (OPRK1; ligand displacement; radioligand; cell membranes): 0.0165 µM
Cc1cc(O)cc(C)c1C[C@H](C)C(=O)N[C@@H]1CCCCC[C@@H](C(N)=O)NC(=O)[C@H](Cc2ccccc2)NC(=O)[C@H](Cc2ccccc2)NC1=O — Ki (OPRK1; ligand displacement; radioligand; cell membranes): 0.302 µM
Cc1cc(O)cc(C)c1C[C@H](N)C(=O)N[C@H](C)C(=O)N[C@@H](Cc1ccccc1)C(=O)N[C@@H](CCCN)C(N)=O — Ki (OPRK1; ligand displacement; radioligand; cell membranes): 0.032 µM
CC[C@H](C)[C@H](NC(=O)[C@H](CC(C)C)NC(=O)[C@H](Cc1c[nH]c2ccccc12)NC(=O)[C@H](CCCCN)NC(=O)[C@H](CC(C)C)NC(=O)[C@H](Cc1ccccc1)NC(=O)[C@H](CCC(=O)O)NC(=O)[C@H](CCC(N)=O)NC(=O)[C@@H](NC(=O)[C@H](C)NC(=O)[C@H](CC(C)C)NC(=O)[C@H](CC(=O)O)NC(=O)[C@H](CC(=O)O)NC(=O)[C@H](CC(C)C)NC(=O)[C@H](CC(C)C)NC(=O)[C@H](CCCCN)NC(=O)[C@H](CC(N)=O)NC(=O)[C@H](Cc1ccc(O)cc1)NC(=O)[C@H](CC(=O)O)NC(=O)[C@H](CO)NC(=O)[C@@H](NC(=O)[C@H](Cc1ccccc1)NC(=O)[C@@H](NC(=O)CNC(=O)[C@H](CC(=O)O)NC(=O)[C@H](C)NC(=O)[C@@H](N)Cc1c[nH]cn1)[C@@H](C)O)[C@@H](C)O)[C@@H](C)O)C(=O)N[C@@H](CC(N)=O)C(=O)N[C@@H](CCC(N)=O)C(=O)N[C@@H](CCCCN)C(=O)N[C@H](C(=O)N[C@H](C(=O)N[C@@H](CCC(N)=O)C(=O)O)[C@@H](C)O)C(C)C — EC50 (Glucagon-like peptide 2 receptor (GLP2R, Homo sapiens, UniProt O95838); reporter gene; agonist; luciferase): 1.41 nM
Cc1nccc2c1[nH]c1ccccc12 — Ki (Amine oxidase [flavin-containing] A (MAOA, Homo sapiens, UniProt P21397); enzyme activity; inhibitor): 0.58 µM
CCc1cccc(C)c1C[C@H](NC(=O)[C@@H](CCCNC(=N)N)NC(=O)[C@@H](N)Cc1c(C)cc(O)cc1C)C(=O)N[C@@H](CCCCN)C(N)=O — Ki (OPRK1; ligand displacement; radioligand; cell membranes): 0.000961 µM
Nc1ncnc2c1ncn2[C@@H]1O[C@H](COP(=O)(O)OP(=O)(O)NP(=O)(O)O)[C@@H](O)[C@H]1O — Ki (lptB (Escherichia coli, UniProt P0A9V1); ATPase activity; inhibitor): 25000 µM
CC(C)C[C@H](NC(=O)[C@H](CCCCN)NC(=O)[C@@H]1CCCN1C(=O)[C@@H](N)CCCNC(=N)N)C(=O)N[C@@H](CCCCN)C(=O)O — Ki (ADRA1A; cell-free assay; radioligand): > 10 µM
